Measured values from different studies.
mraY: mraY (Staphylococcus aureus, UniProt Q2FZ93)
AURKC: Aurora kinase C (AURKC, Homo sapiens, UniProt Q9UQB9)

CSCC[C@H](NC(C)=O)C(=O)N[C@@H](CC(=O)O)C(=O)N[C@@H](Cc1ccccc1)C(N)=O — Emax (Gastrin/cholecystokinin type B receptor (CCKBR, Homo sapiens, UniProt P32239); β-arrestin recruitment, agonist; HTLA): 38.1%
CCCCCCC#Cc1cncc(-c2nnc(SCc3cc([N+](=O)[O-])cc([N+](=O)[O-])c3)n2CCOC2OC(CN)C(O)C2O)c1 (stereo not shown) — inhibition (mraY; cell-free assay, inhibitor; 250 µM): > 80%
CNS(=O)(=O)c1ccc(Nc2ncc(C(F)(F)F)c(N3CCC[C@](C)(O)C3)n2)c(C)c1 — remaining binding (Serine/threonine-protein kinase DCLK3 (DCLK3, Homo sapiens, UniProt Q9C098); binding, competition with immobilised ligand; 1 µM): 41%
C1=C/COCc2cc(ccc2OCCN2CCCC2)Nc2nccc(n2)-c2cccc(c2)COC/1 — remaining binding (Activin receptor type-2B (ACVR2B, Homo sapiens, UniProt Q13705); binding; 0.1 µM): 63%
C[C@]1(O)CCCN(c2nc(Nc3ccc(S(=O)(=O)N[C@H]4CC[C@H](CN5CCN(c6ccc(C7CCC(=O)NC7=O)cc6F)CC5)CC4)cc3F)ncc2C(F)(F)F)C1 (stereo partly shown) — remaining binding (BMP-2-inducible protein kinase (BMP2K, Homo sapiens, UniProt Q9NSY1); binding, competition with immobilised ligand; 1 µM): 74%
CCCCCCC#Cc1cncc(-c2nnc(SCc3ccc([N+](=O)[O-])cc3)n2CCCN)c1 — inhibition (mraY; cell-free assay, inhibitor; 250 µM): 82%
N#Cc1ccc(NC(=O)Nc2ccccc2)cc1 — remaining binding (Testis-specific serine/threonine-protein kinase 1 (TSSK1B, Homo sapiens, UniProt Q9BXA7); cell-free assay, competition with immobilised ligand; 25 µM): 83%
NC/C(=C\F)COc1cccc(Cn2c(=S)[nH]c(=O)c3[nH]cnc32)c1 — inhibition (B1 bradykinin receptor (BDKRB1, Homo sapiens, UniProt P46663); ligand displacement, radioligand; 10 µM): < 50%
Cc1cc(-c2ccnc3[nH]cc(F)c23)cc(F)c1[C@@]1(O)[C@H](C)CN(C(=O)CN)C[C@@H]1C — remaining activity (Rho-associated protein kinase 1 (ROCK1, Homo sapiens, UniProt Q13464); enzyme activity, inhibitor; 0.1 µM): 13.5%
CCCCC(=O)Nc1ccc(-c2ccc3ncn(CCC)c(=O)c3c2)cn1 — remaining binding (Serine/threonine-protein kinase SIK1 (SIK1, Homo sapiens, UniProt P57059); binding, competition with immobilised ligand; 0.5 µM): 79%
C[C@]1(O)CCCN(c2nc(Nc3ccc(S(=O)(=O)N[C@H]4CC[C@H](CN5CCN(c6ccc(C7CCC(=O)NC7=O)cc6F)CC5)CC4)cc3Cl)ncc2C(F)(F)F)C1 (stereo partly shown) — remaining binding (AURKC; binding, competition with immobilised ligand; 1 µM): 99%
COc1ccc2oc(-c3ccc4nc(N)oc4c3)c/c(=N\c3ccccc3NC(=O)CCN)c2c1 — remaining binding (Mitogen-activated protein kinase kinase kinase 8 (MAP3K8, Homo sapiens, UniProt P41279); binding; 1 µM): 104%
CCCCCCC#Cc1cncc(-c2nnc(SCc3ccc([N+](=O)[O-])o3)n2CCO)c1 — inhibition (mraY; cell-free assay, inhibitor; 250 µM): 61%
Cc1cc(S(=O)(=O)N[C@H]2CC[C@H](CN3CCN(c4ccc(C5CCC(=O)NC5=O)cc4F)CC3)CC2)ccc1Nc1ncc(C(F)(F)F)c(N2CCC[C@](C)(O)C2)n1 (stereo partly shown) — remaining binding (AURKC; binding, competition with immobilised ligand; 1 µM): 50%
CCCCCCC#Cc1cncc(-c2nnc(SCc3ccc([N+](=O)[O-])o3)n2CCCN)c1 — inhibition (mraY; cell-free assay, inhibitor; 250 µM): 71%
CCN1/C(=C/C(C)=O)Sc2ccc(F)cc21 — inhibition (B2 bradykinin receptor (BDKRB2, Homo sapiens, UniProt P30411); ligand displacement, radioligand; 10 µM): 0%
